In publication PMC4777266 (Pharmacology Research & Perspectives, 2016):
Each block holds one molecule with its values, some of them ahead of it.

Columns and labels:
[1] = Plasma metabolite profiles; assay type: in vivo, male CD‐1 mice; settings: for Highest plasma concentration: at 30 min after dosing; for AUC0‐48 h of radiolabeled component in plasma (% AUC of total RA): pool of 2 mice
[2] = Metabolite profiles in selected tissues 1 h p.d.; assay type: in vivo, male CD‐1 mice; settings: single iv 1 mg/kg, text: % of total radioactivity in the tissue
[3] = Excretion and mass balance; assay type: in vivo, male CD‐1 mice
[4] = Blood/plasma pharmacokinetics of total radiolabeled components; assay type: in vivo, male CD‐1 mice; settings: dried blood and plasma; i.v. 1 mg/kg
Summary of the method: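 Male albino CD-1 mice (30-36 g, 8-10 weeks) got one i.v. saphenous bolus of 1 mg/kg tritiated test nucleoside in 0.9% NaCl (2 mL/kg, 53-67 MBq/kg) under light isoflurane. EDTA blood was drawn at 0.083-48 h, two samples per mouse, n = 1 per time point. Plasma was spun 3000 g, 10 min, 4°C. Aliquots were dried at 37°C to remove tritiated water, then counted by LSC. Noncompartmental PK was used.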

[5] = Quantitative whole-body autoradiography; assay type: in vivo, male CD‐1 mice
Summary of the method: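 The same single 1 mg/kg i.v. tritium-label dose was given to male CD-1 mice. At 0.167, 1, 2, 24 and 48 h, mice were killed under deep isoflurane and frozen in hexane/dry ice at −70°C. 40 µm whole-body sections were exposed to imaging plates for 2 weeks at room temperature and scanned at 50 µm. Densitometry used blood calibrators. Tissue:blood Cmax/AUClast ratios were derived, AUC by linear trapezoidal rule.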

[6] = Tolerability of the single intravenous administration; assay type: in vivo; settings: mice
[7] = male, CD-1, mouse, plasma, iv, 1 mg/kg
[8] = 0–48 h, single iv 1 mg/kg, average of n = 2
[9] = single iv 1 mg/kg, average of n = 2
[10] = single iv 1 mg/kg, average of n = 2, 1 mg/kg

SMILES: O=c1ccn([C@@H]2O[C@H](CO)[C@@H](O)[C@H]2O)c(=O)[nH]1 [Metabolite M1, uridine]
Highest plasma concentration [1]: 0.2 µmol/L
AUC [1, 7]: 1.87 µM·h
concentration at 0.083 h [1, 7]: 5.1 nM
concentration at 0.5 h [1, 7]: 170 nM
concentration at 1 h [1, 7]: 108 nM
concentration at 2 h [1, 7]: 130 nM
concentration at 4 h [1, 7]: 104 nM
concentration at 8 h [1, 7]: 43.4 nM
concentration at 24 h [1, 7]: 26.9 nM
concentration at 48 h [1, 7]: 18.8 nM
AUC0‐48 h of radiolabeled component in plasma (% AUC of total RA) ([1]; single iv 1 mg/kg): 32.8 % AUC of total RA
Amount of radiolabeled component in heart [2]: 28.4%
Amount of radiolabeled component in kidney [2]: 10.6%
Amount of radiolabeled component in liver [2]: 47.6%
Amount of radiolabeled component in lung [2]: 2.31%
Amount of radiolabeled component in salivary gland [2]: 6.88%
Amount of radiolabeled component in spleen [2]: 32.9%
Amount of radiolabeled component, total excretion (urine + feces) [3, 8]: 0.156 % of RA dose

SMILES: CO[C@@H]1[C@H](O)[C@@H](CO)O[C@H]1n1ccc(=O)[nH]c1=O [2′O‐methyluridine, 2′‐O‐methyluridine]
Total detected radiolabeled components, concentration in dried plasma ([1]; 0.083 h postdose, single iv 1 mg/kg): 0.446 µmol/L
Total detected radiolabeled components, concentration in dried plasma ([1]; 0.5 h postdose, single iv 1 mg/kg): 0.617 µmol/L
Total detected radiolabeled components, concentration in dried plasma ([1]; 1 h postdose, single iv 1 mg/kg): 0.343 µmol/L
Total detected radiolabeled components, concentration in dried plasma ([1]; 2 h postdose, single iv 1 mg/kg): 0.270 µmol/L
Total detected radiolabeled components, concentration in dried plasma ([1]; 4 h postdose, single iv 1 mg/kg): 0.241 µmol/L
Total detected radiolabeled components, concentration in dried plasma ([1]; 8 h postdose, single iv 1 mg/kg): 0.134 µmol/L
Total detected radiolabeled components, concentration in dried plasma ([1]; 24 h postdose, single iv 1 mg/kg): 0.080 µmol/L
Total detected radiolabeled components, concentration in dried plasma ([1]; 48 h postdose, single iv 1 mg/kg): 0.0781 µmol/L
Time up to which detectable in plasma ([1]; after i.v. dosing 1 mg/kg, LC‐MS‐RA): up to 24 h
AUC0‐48h ratio of total radioactivity over parent compound ([1]; dried plasma): about 17
clearance ([1]; male, CD-1, mouse, plasma, intravenous, 1 mg/kg): 157 mL/min/kg
AUC [1, 7]: 0.335 µM·h
Cmax [1, 7]: 402 nM
concentration at 0.083 h [1, 7]: 402 nM
concentration at 0.5 h [1, 7]: 119 nM
concentration at 1 h [1, 7]: 22.3 nM
concentration at 2 h [1, 7]: 6 nM
concentration at 4 h [1, 7]: 6.3 nM
concentration at 8 h [1, 7]: 3.6 nM
concentration at 48 h [1, 7]: 6.7 nM
Total detected radiolabeled components, plasma AUC0‐48 h ([1]; single iv 1 mg/kg): 5.69 µM·h
Total detected radiolabeled components, plasma AUC0‐48 h (% AUC of total RA) ([1]; single iv 1 mg/kg): 100 % AUC of total RA
AUC0‐48 h of radiolabeled component in plasma (% AUC of total RA) ([1]; single iv 1 mg/kg): 5.89 % AUC of total RA
Tlast of total radiolabeled components [4]: 48 h
Time up to which total radiolabeled components detectable in the brain ([5]; QWBA): up to 48 h
Cmax tissue over blood ratio ([5]; other matrices): smaller than 2
Share of matrices with AUClast greater than that of blood ([5]; total radiolabeled components): more than 90%
Total detected radioactivity, total excretion (urine + feces) ([3]; 0–48 h, single iv 1 mg/kg): 48.3 % of RA dose
Amount of radiolabeled component, total excretion (urine + feces) [3, 8]: 31.7 % of RA dose
Overall recovery of radioactivity (mass balance) ([3]; 48 h, urine, feces, carcass and tritiated water): 102.3%
Radioactivity in carcass 48 h ([3]; 48 h p.d., single iv 1 mg/kg): 38.6 % of RA dose
Radioactivity in cage wash (0–48) ([3]; single iv 1 mg/kg): 6.81 % of RA dose
Amount of radiolabeled component in urine (0–48 h) [3, 9]: 31.2 % of RA dose
Total detected radioactivity in feces (0–48) [3, 9]: 2.34 % of RA dose
Total detected radioactivity in urine (0–48 h), without cage wash [3, 9]: 45.9 % of RA dose
Amount of radiolabeled component in feces (0–48) [3, 10]: 0.489 % of RA dose
Tolerability [6]: well tolerated

SMILES: Nc1ccn([C@@H]2O[C@H](CO)[C@@H](O)[C@H]2O)c(=O)n1 [Metabolite M5, cytidine]
AUC [1, 7]: 0.0639 µM·h
concentration at 0.5 h [1, 7]: 44 nM
concentration at 2 h [1, 7]: 8.6 nM
concentration at 4 h [1, 7]: 10.3 nM
concentration at 48 h [1, 7]: 0 nM
AUC0‐48 h of radiolabeled component in plasma (% AUC of total RA) ([1]; single iv 1 mg/kg, 1 mg/kg): 1.12 % AUC of total RA
Amount of radiolabeled component, total excretion (urine + feces) [3, 8]: 1.94 % of RA dose
Amount of radiolabeled component in feces (0–48) [3, 9]: 0.102 % of RA dose

The remaining lines, values ahead:

Highest plasma concentration [1]: 0.1 µmol/L
AUC [1, 7]: 1.34 µM·h
concentration at 0.083 h [1, 7]: 14.2 nM
concentration at 0.5 h [1, 7]: 144 nM
concentration at 1 h [1, 7]: 109 nM
concentration at 2 h [1, 7]: 87.5 nM
concentration at 4 h [1, 7]: 63.5 nM
concentration at 8 h [1, 7]: 36.8 nM
concentration at 24 h [1, 7]: 14.5 nM
concentration at 48 h [1, 7]: 17.5 nM
AUC0‐48 h of radiolabeled component in plasma (% AUC of total RA) ([1]; single iv 1 mg/kg): 23.6 % AUC of total RA
Amount of radiolabeled component in heart [2]: 46.6%
Amount of radiolabeled component in kidney [2]: 89.4%
Amount of radiolabeled component in liver [2]: 28.8%
Amount of radiolabeled component in lung [2]: 83.4%
Amount of radiolabeled component in salivary gland [2]: 90.9%
Amount of radiolabeled component in spleen [2]: 57.9%
Amount of radiolabeled component, total excretion (urine + feces) [3, 8]: 4.03 % of RA dose
Amount of radiolabeled component in feces (0–48) [3, 9]: 0.418 % of RA dose
SMILES: O=c1cc[nH]c(=O)[nH]1 [Metabolite M3, uracil]

AUC [1, 7]: 0.461 µM·h
concentration at 0.5 h [1, 7]: 38.9 nM
concentration at 1 h [1, 7]: 33.3 nM
concentration at 2 h [1, 7]: 7.1 nM
concentration at 4 h [1, 7]: 22.6 nM
concentration at 8 h [1, 7]: 11.1 nM
concentration at 24 h [1, 7]: 5.7 nM
concentration at 48 h [1, 7]: 9.6 nM
AUC0‐48 h of radiolabeled component in plasma (% AUC of total RA) ([1]; single iv 1 mg/kg): 8.11 % AUC of total RA
Amount of radiolabeled component in heart [2]: 6.81%
Amount of radiolabeled component in liver [2]: 17.8%
Amount of radiolabeled component in lung [2]: 2.41%
Amount of radiolabeled component in spleen [2]: 3.62%
Amount of radiolabeled component, total excretion (urine + feces) [3, 8]: 0.0771 % of RA dose
Amount of radiolabeled component in urine (0–48 h) [3, 10]: 0.0771 % of RA dose
SMILES: Nc1cc[nH]c(=O)n1 [Metabolite M2, cytosine]
